Test results reported in ChEMBL document CHEMBL4680071, “Structure guided generation of thieno[3,2-d]pyrimidin-4-amine Mycobacterium tuberculosis bd oxidase inhibitors” (RSC Med Chem, 2021).

Columns and labels:
[1] = Inhibition of […] tuberculosis Erdman assessed as replicating ATP by measuring ATP depletion incubated for 15 hrs in presence of Q203 by BacTiter-Glo luminescence assay; parameters: species or system Mycobacterium tuberculosis str. Erdman
Summary of the method: (§1)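 Cultures grown in Middlebrook 7H9 with 0.05% Tween 80, 0.5% glycerol, BSA fraction V, D-glucose and NaCl. Cells pelleted, resuspended in glycerol-free medium at about 10^7 CFU/mL, added to compound dilutions. Plates incubated 15 h at 37°C. BacTiter-Glo reagent added, luminescence read after 12 min to give ATP level. IC50 from curve fitting.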

[2] = Inhibition of cytochrome-bd oxidase in Mycobacterium tuberculosis H37Rv assessed as replicating ATP by measuring ATP depletion incubated for 15 hrs in absence of Q203 by BacTiter-Glo luminescence assay; summary of the method: as §1
[3] = Inhibition of cytochrome-bd oxidase in Mycobacterium tuberculosis clinical isolate N0145 assessed as replicating ATP by measuring ATP depletion incubated for 15 hrs in absence of Q203 by BacTiter-Glo luminescence assay; summary of the method: as §1

Row | SMILES | IC50 [1] | IC50 [2] | IC50 [3]
1 | CCCCNc1nc(CC)nc2sc(C)cc12 | 3.2 µM |  | 
2 | CCc1nc(NCCCc2ccccc2)c2cc(C)sc2n1 | 0.083 µM |  | 
3 | COc1nc2ccc(Br)cc2cc1[C@@H](c1ccccc1)[C@@](O)(CCN(C)C)c1cccc2ccccc12 [BEDAQUILINE] |  | 40 µM | 10 µM
